In ChEMBL document CHEMBL1129609, “Synthesis and antiviral activity evaluation of some new aminoadamantane derivatives. 2” (1996):
Values after ≈ are worked out from the molar mass of the structure shown.

Assays:
[1] = test system: Human immunodeficiency virus 2; assay: Antiviral activity against HIV-2 virus infected CEM cell lines.; type: functional, CCRF-CEM
CCRF-CEM = assay: Cytotoxicity against CEM cell lines.; type: functional; conditions: Homo sapiens
[2] = test system: Human immunodeficiency virus 1; assay: Antiviral activity against HIV-1 virus infected CEM cell lines.; type: functional, CCRF-CEM
Human alphaherpesvirus 1 [3] = assay: Antiviral activity against HSV-1 virus infected HEF cell lines.; type: functional
How it was run: (§1)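 Human embryonic fibroblasts, from embryonic lung or embryonic skin-muscle, infected with the virus. Endpoint is the minimum inhibitory concentration that reduces virus-induced cytopathicity by 50%. Values are averages of at least two separate experiments.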

Human alphaherpesvirus 2 = assay: Antiviral activity against HSV-2 virus infected HEF cell lines.; type: functional; how it was run: as §1
Human alphaherpesvirus 1 [4] = assay: Antiviral activity against TK-HSV-1 virus infected HEF cell lines.; type: functional; how it was run: as §1
HEF = assay: Effects on cell morphology of HEF cell lines.; type: functional; conditions: Homo sapiens
How it was run: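 Human embryonic skin-muscle fibroblasts were examined under the microscope for changes in normal cell morphology. The value is the minimum concentration causing a microscopically detectable alteration, averaged from at least two separate experiments.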

Vaccinia virus = assay: Antiviral activity against vaccinia virus infected HEF cell lines.; type: functional; conditions: Orthopoxvirus vaccinia; how it was run: as §1
Enterovirus C = assay: Antiviral activity against polio 1 virus infected HeLa cell lines.; type: functional
How it was run: (§2)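 Vero (African green monkey kidney), HeLa (human epithelial) or HEL (human embryonic lung) cell monolayers infected with the virus. Readout is the minimum inhibitory concentration that reduces virus-induced cytopathicity by 50%. Values are averages of at least two separate experiments.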

[5] = test system: Vesicular stomatitis virus; assay: Antiviral activity against vesicular stomatitis virus infected HeLa cell lines.; type: functional; how it was run: as §2
Coxsackievirus B4 [6] = assay: Antiviral activity against Coxsackie B4 virus infected HeLa cell lines.; type: functional; conditions: Enterovirus B; how it was run: as §2
Human betaherpesvirus 5 = assay: Antiviral activity against HCMV virus infected HEL cell lines.; type: functional; how it was run: as §2
Human alphaherpesvirus 3 [7] = assay: Antiviral activity against TK+VZV virus infected HEL cell lines.; type: functional; how it was run: as §2
Human alphaherpesvirus 3 [8] = assay: Antiviral activity against TK-VZV virus infected HEL cell lines.; type: functional; how it was run: as §2
HEL = assay: Inhibition of HEL cell proliferation.; type: functional; conditions: Homo sapiens
How it was run: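 Human embryonic lung fibroblasts were used for the proliferation assay. The value is the concentration that reduces cell proliferation by 50%, averaged from at least two separate experiments.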

MDCK [9] = assay: Antiviral activity tested against influenza A,H1N1 virus infected MDCK cell lines.; type: functional; conditions: Canis lupus familiaris
[10] = Antiviral activity against influenza A,H3N2 virus infected MDCK cell lines.; type: functional
Influenza B virus = assay: Antiviral activity against influenza B virus infected MDCK cell lines.; type: functional
MDCK [11] = assay: Antiviral activity of compound was tested against morphology virus infec+ted MDCK cell lines.; type: functional; conditions: Canis lupus familiaris
Semliki Forest virus = assay: Antiviral activity against Semliki forest virus infected Vero cell lines.; type: functional; how it was run: as §2
Coxsackievirus B4 [12] = assay: Antiviral activity against Coxsackie B4 virus infected vero cell lines.; type: functional; conditions: Enterovirus B; how it was run: as §2
Vero = assay: Effects on cell morphology of Vero cell lines.; type: functional; conditions: Chlorocebus sabaeus
How it was run: (§3)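 HeLa (human epithelial) or Vero (African green monkey kidney) cells were examined under the microscope for changes in normal morphology. The value is the minimum concentration causing a detectable alteration, averaged from at least two separate experiments.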

Human respirovirus 3 = assay: Antiviral activity against parainfluenza 3 virus infected Vero cell lines.; type: functional; how it was run: as §2
[13] = test system: Mammalian orthoreovirus 1; assay: Antiviral activity against Reo 1 virus infected vero cell lines.; type: functional; how it was run: as §2
Sindbis virus = assay: Antiviral activity against sindbis virus infected Vero cell lines.; type: functional; how it was run: as §2
[14] = Antiviral activity against influenza A,H2N2 virus infected MDCK cell lines.; type: functional
HeLa = assay: Effects on cell morphology of HeLa cell lines.; type: functional; conditions: Homo sapiens; how it was run: as §3
[15] = test system: Vesicular stomatitis virus; assay: Antiviral activity against vesicular stomatitis virus infected HEF cell lines.; type: functional; how it was run: as §1

Structure (SMILES) | MIC50 [1] | MIC50 (CCRF-CEM) | MIC50 [2] | MIC50 (Human alphaherpesvirus 1 [3]) | MIC50 (Human alphaherpesvirus 2) | MIC50 (Human alphaherpesvirus 1 [4]) | MIC50 (HEF) | MIC50 (Vaccinia virus) | MIC50 (Enterovirus C) | MIC50 [5] | MIC50 (Coxsackievirus B4 [6]) | MIC50 (Human betaherpesvirus 5) | MIC50 (Human alphaherpesvirus 3 [7]) | MIC50 (Human alphaherpesvirus 3 [8]) | MIC50 (HEL) | MIC50 (MDCK [9]) | MIC50 [10] | MIC50 (Influenza B virus) | MIC50 (MDCK [11]) | MIC50 (Semliki Forest virus) | further results
C1CCC2(CC1)CCCN2CC12CC3CC(CC(C3)C1)C2 | > 20 µg/mL | 33 µg/mL (≈ 115 µM) | > 20 µg/mL | > 40 µg/mL | > 40 µg/mL | > 40 µg/mL | 100 µg/mL (≈ 348 µM) | > 40 µg/mL | > 100 µg/mL | 100 µg/mL (≈ 348 µM) | > 100 µg/mL | > 50 µg/mL | 30 µg/mL (≈ 104 µM) | 20 µg/mL (≈ 69.6 µM) | > 50 µg/mL | > 150 µg/mL | > 100 µg/mL | > 100 µg/mL | > 250 µg/mL | > 100 µg/mL | MIC50 (Coxsackievirus B4 [12]): > 100 µg/mL; MIC50 (Vero): > 200 µg/mL; MIC50 (Human respirovirus 3): > 100 µg/mL; MIC50 [13]: > 100 µg/mL; MIC50 (Sindbis virus): > 100 µg/mL; MIC50 [14]: > 100 µg/mL; MIC50 (HeLa): 200 µg/mL (≈ 696 µM); MIC50 [15]: > 40 µg/mL
CN(C)C1(C23CC4CC(CC(C4)C2)C3)CCCC1 | > 40 µg/mL | 70 µg/mL (≈ 283 µM) | > 40 µg/mL | > 40 µg/mL | > 40 µg/mL | > 40 µg/mL | 100 µg/mL (≈ 404 µM) | > 40 µg/mL | > 100 µg/mL | > 100 µg/mL | > 100 µg/mL | 40 µg/mL (≈ 162 µM) | 30 µg/mL (≈ 121 µM) | 30 µg/mL (≈ 121 µM) | 50 µg/mL (≈ 202 µM) | > 80 µg/mL | > 100 µg/mL | > 100 µg/mL | > 250 µg/mL | > 400 µg/mL | MIC50 (Coxsackievirus B4 [12]): > 400 µg/mL; MIC50 (Vero): > 400 µg/mL; MIC50 (Human respirovirus 3): > 400 µg/mL; MIC50 [13]: > 400 µg/mL; MIC50 (Sindbis virus): > 400 µg/mL; MIC50 [14]: 19.7 µg/mL (≈ 79.6 µM); MIC50 (HeLa): 200 µg/mL (≈ 808 µM); MIC50 [15]: > 40 µg/mL
CNC1(C23CC4CC(CC(C4)C2)C3)CCCC1 | > 8 µg/mL | 49 µg/mL (≈ 210 µM) | > 8 µg/mL | > 10 µg/mL | > 10 µg/mL | > 10 µg/mL | 40 µg/mL (≈ 171 µM) | > 10 µg/mL | > 40 µg/mL | > 40 µg/mL | > 40 µg/mL | > 20 µg/mL | > 20 µg/mL | > 20 µg/mL | > 50 µg/mL | 59 µg/mL (≈ 253 µM) | > 60 µg/mL | > 80 µg/mL | > 250 µg/mL | > 100 µg/mL | MIC50 (Coxsackievirus B4 [12]): > 100 µg/mL; MIC50 (Vero): > 400 µg/mL; MIC50 (Human respirovirus 3): > 100 µg/mL; MIC50 [13]: > 100 µg/mL; MIC50 (Sindbis virus): > 100 µg/mL; MIC50 [14]: 9 µg/mL (≈ 38.6 µM); MIC50 (HeLa): > 100 µg/mL; MIC50 [15]: > 10 µg/mL
CCCCN1CCCC1C12CC3CC(CC(C3)C1)C2 (stereo unspecified) | > 40 µg/mL | 74 µg/mL (≈ 283 µM) | > 40 µg/mL | > 40 µg/mL | > 40 µg/mL | > 40 µg/mL | 100 µg/mL (≈ 382 µM) | > 40 µg/mL | > 100 µg/mL | > 100 µg/mL | > 100 µg/mL | > 50 µg/mL | > 50 µg/mL | > 20 µg/mL | > 50 µg/mL | 4 µg/mL (≈ 15.3 µM) | > 100 µg/mL | > 80 µg/mL | 250 µg/mL (≈ 956 µM) | > 100 µg/mL | MIC50 (Coxsackievirus B4 [12]): > 100 µg/mL; MIC50 (Vero): > 200 µg/mL; MIC50 (Human respirovirus 3): > 100 µg/mL; MIC50 [13]: > 100 µg/mL; MIC50 (Sindbis virus): > 100 µg/mL; MIC50 [14]: 44.5 µg/mL (≈ 170 µM); MIC50 (HeLa): 200 µg/mL (≈ 765 µM); MIC50 [15]: > 40 µg/mL
CN1CCCCC12C1CC3CC(C1)CC2C3 (stereo unspecified) | > 200 µg/mL | > 200 µg/mL | 115 µg/mL (≈ 524 µM) | > 200 µg/mL | > 200 µg/mL | > 200 µg/mL | 100 µg/mL (≈ 456 µM) | > 200 µg/mL | > 400 µg/mL | > 400 µg/mL | > 400 µg/mL | > 50 µg/mL | > 50 µg/mL | > 50 µg/mL | > 50 µg/mL | 6.2 µg/mL (≈ 28.3 µM) | 45 µg/mL (≈ 205 µM) | 60 µg/mL (≈ 274 µM) | > 250 µg/mL | > 400 µg/mL | MIC50 (Coxsackievirus B4 [12]): > 400 µg/mL; MIC50 (Vero): > 400 µg/mL; MIC50 (Human respirovirus 3): > 400 µg/mL; MIC50 [13]: > 400 µg/mL; MIC50 (Sindbis virus): > 400 µg/mL; MIC50 [14]: 0.58 µg/mL (≈ 2.64 µM); MIC50 (HeLa): > 400 µg/mL; MIC50 [15]: > 200 µg/mL
C1CCC2(C1)CCCN2CC12CC3CC(CC(C3)C1)C2 | > 40 µg/mL | 59 µg/mL (≈ 216 µM) | > 40 µg/mL | > 40 µg/mL | > 40 µg/mL | > 40 µg/mL | 100 µg/mL (≈ 366 µM) | > 40 µg/mL | > 100 µg/mL | > 100 µg/mL | > 100 µg/mL | > 50 µg/mL | 32 µg/mL (≈ 117 µM) | 20 µg/mL (≈ 73.1 µM) | > 50 µg/mL | > 150 µg/mL | > 47 µg/mL | > 100 µg/mL | > 250 µg/mL | > 100 µg/mL | MIC50 (Coxsackievirus B4 [12]): > 100 µg/mL; MIC50 (Vero): > 400 µg/mL; MIC50 (Human respirovirus 3): > 100 µg/mL; MIC50 [13]: > 100 µg/mL; MIC50 (Sindbis virus): > 100 µg/mL; MIC50 [14]: > 60 µg/mL; MIC50 (HeLa): 200 µg/mL (≈ 731 µM); MIC50 [15]: > 100 µg/mL
CCN1CCCC1C12CC3CC(CC(C3)C1)C2 (stereo unspecified) | > 40 µg/mL | 115 µg/mL (≈ 493 µM) | > 40 µg/mL | > 100 µg/mL | > 100 µg/mL | > 100 µg/mL | 200 µg/mL (≈ 857 µM) | > 100 µg/mL | > 400 µg/mL | > 400 µg/mL | > 400 µg/mL | > 50 µg/mL | > 50 µg/mL | > 50 µg/mL | > 50 µg/mL | > 34 µg/mL | 58 µg/mL (≈ 249 µM) | 60 µg/mL (≈ 257 µM) | 250 µg/mL (≈ 1070 µM) | > 400 µg/mL | MIC50 (Coxsackievirus B4 [12]): > 400 µg/mL; MIC50 (Vero): > 400 µg/mL; MIC50 (Human respirovirus 3): > 400 µg/mL; MIC50 [13]: > 400 µg/mL; MIC50 (Sindbis virus): > 400 µg/mL; MIC50 [14]: > 14 µg/mL; MIC50 (HeLa): > 400 µg/mL; MIC50 [15]: > 100 µg/mL
